Laboratory results reported in ChEMBL document CHEMBL1121809, “Cyclic guanidines. 14. Imidazo[1,2-a]thienopyrimidin-2-one derivatives as blood platelet aggregation inhibitors” (J Med Chem, 1981).
pEC50: −log10 of the molar value.

How the values were obtained:
Type in all cases: functional
[1] = species: Rattus norvegicus; experiment: Inhibition of ADP-induced blood platelet aggregation in rat after 3 hr
Outline: (§1)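 This is an ex vivo time course after a single oral 50 mg/kg dose in 0.5% Tween 80 to fasted rats, with PRP made at 3, 6 or 24 h; controls got vehicle 3 h before blood collection. ADP (10 μM) aggregation was read as extent ΔA at 30 °C. Percent inhibition is versus controls; 5–7 animals, mean ± SD.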

[2] = species: Rattus norvegicus; experiment: Inhibition of ADP-induced blood platelet aggregation in rat after 24 hr; outline: as §1
[3] = species: Rattus norvegicus; experiment: Inhibition of collagen-induced blood platelet aggregation in rat after 24 hr
Outline: (§2)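 Fasted rats received one oral 50 mg/kg dose in 0.5% Tween 80, and PRP was prepared 3, 6 or 24 h later; vehicle controls were bled at 3 h. Collagen-induced aggregation was read as initial maximal rate ΔA/min at 30 °C. Percent inhibition is versus controls; 5–7 animals, mean ± SD.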

[4] = species: Rattus norvegicus; experiment: Inhibition of collagen-induced blood platelet aggregation in rat after 6 hrs; outline: as §2
[5] = system: Rattus norvegicus; experiment: (§3) Ex vivo inhibition of collagen-induced blood platelet aggregation in rat was measured 2 hr after oral administration of 50 mg/kg
Outline: (§4)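 Overnight-fasted rats were dosed orally at (50 mg/10 mL)/kg in 0.5% Tween 80; controls got vehicle at 10 mL/kg. PRP was made from carotid citrated blood 2 h later under pentobarbital. Collagen suspension (absorbance 0.270 at 420 nm) drove aggregation at 30 °C, 1100 rpm. Read-out was the initial maximal rate of absorbance fall (ΔA/min). Inhibition percent is versus controls; 5–7 rats, mean ± SD.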

[6] = species: Rattus norvegicus; experiment: Inhibition of collagen-induced blood platelet aggregation in rat after 3 hrs; outline: as §2
[7] = species: Rattus norvegicus; experiment: In vitro inhibition of ADP-induced blood platelet aggregation
Outline: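 Rat carotid citrated blood was spun at 230g for 7 min to give PRP, adjusted with PPP to about 5 × 10⁵ platelets/μL. Compound in saline or MeOH was added before 10 μM ADP in Tris-HCl/NaCl pH 7.4 with CaCl₂. Aggregation was read at 30 °C, 1100 rpm, as maximal ΔA. EC50 is the concentration giving 50% inhibition.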

[8] = species: Rattus norvegicus; experiment: Inhibition of ADP-induced blood platelet aggregation in rat after 6 hr; outline: as §1
[9] = species: Rattus norvegicus; experiment: In vitro inhibition of collagen-induced blood platelet aggregation
Outline: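 Rat PRP (about 5 × 10⁵ platelets/μL) was preincubated with compound added in saline or MeOH. Aggregation was started with bovine tendon collagen suspension in Tris buffer (absorbance 0.270 at 420 nm; lag 2–3 min). Read at 30 °C, 1100 rpm, as initial maximal rate ΔA/min. EC50 is the concentration giving 50% inhibition.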

[10] = system: Rattus norvegicus; experiment: as §3; parameters: scale not given here; outline: as §4
[11] = system: Rattus norvegicus; experiment: Ex vivo inhibition of collagen-induced blood platelet aggregation in rat was measured 2 hr after administration of vehical alone; outline: as §4

pEC50 [7]	pEC50 [9]	Structure (SMILES)	Delta A/min [1]	Delta A/min [2]	Delta A/min [3]	Delta A/min [4]	Delta A/min [5]	Delta A/min [6]	Delta A/min [8]	Delta A/min [10]	Delta A/min [11]
5.30	6.00	Cc1sc2c(c1C)CN1CC(=O)NC1=N2.Cl	0.173	0.168	0.164	0.153	0.073 ΔA/min	0.094	0.168	–	–
4.74	6.77	Cl.O=C1CN2Cc3c(sc4c3CCCCC4)N=C2N1	–	–	–	–	0.202 ΔA/min	–	–	–	–
3.60	4.92	Cc1cc2c(s1)CN1CC(=O)NC1=N2.Cl	–	–	–	–	–	–	–	0.217 ΔA/min	0.228
3.90	4.46	Cc1cc2c(s1)NC1=NC(=O)CN1C2.Cl	–	–	–	–	0.162 ΔA/min	–	–	–	–
4.47	5.80	O=C1CN2Cc3c(sc4c3COc3ccccc3-4)N=C2N1	–	–	–	–	–	–	–	–	–
< 3.60	4.05	O=C1CN2Cc3cscc3N=C2N1	–	–	–	–	–	–	–	–	–
3.60	4.08	Cl.O=C1CN2C=c3c4c(sc3=NC2=N1)CCCC4	–	–	0.185	0.195	–	0.068	–	0.047 ΔA/min	0.183
< 3.60	< 3.60	O=C1CN2Cc3ccsc3N=C2N1	–	–	–	–	–	–	–	–	–
5.28	6.82	Cl.O=C1CN2Cc3c(sc4ccccc34)N=C2N1	–	–	–	–	–	–	–	0.092 ΔA/min	0.183
3.80	5.40	O=C1CN2Cc3c(sc4c3CCCC4Cc3ccccc3)N=C2N1 (configuration not stated)	–	–	–	–	–	–	–	–	–
5.70	6.21	CC1CCc2c(sc3c2CN2CC(=O)NC2=N3)C1.Cl (configuration not stated)	–	–	–	–	–	–	–	0	0.178

The remaining lines, values behind:

Structure (SMILES)	pEC50 [7]	pEC50 [9]	Delta A/min [1]	Delta A/min [2]	Delta A/min [3]	Delta A/min [4]	Delta A/min [5]	Delta A/min [6]	Delta A/min [8]	Delta A/min [10]	Delta A/min [11]
Cc1c(Cl)sc2c1CN1CC(=O)NC1=N2.Cl	5.38	5.72	0.106	0.122	0.166	0.166	0.222 ΔA/min	0.077	0.121	–	–
Cl.O=C1CN2Cc3c(sc4c3CCC4)N=C2N1	4.40	6.60	–	–	–	–	0.072 ΔA/min	–	–	–	–
CC1CCCc2c1sc1c2CN2C(=NC(=O)C2C)N1.Cl (configuration not stated)	5.52	7.52	–	–	–	–	–	–	–	0.047 ΔA/min	0.183
CCCCC1C(=O)NC2=Nc3sc4c(c3CN21)CCCC4 (configuration not stated)	< 3.60	< 3.60	–	–	–	–	–	–	–	–	–
CC(C)(C)C1CCc2c(sc3c2CN2CC(=O)NC2=N3)C1.Cl (configuration not stated)	4.57	6.60	–	–	–	–	–	–	–	4000	0.117
Cl.O=C1CN2Cc3c(sc4c3SCCC4)NC2=N1	5.92	6.80	–	–	–	–	–	–	–	0.125 ΔA/min	0.171
Cc1sc2c(c1C)CN1C(=N2)NC(=O)C1C.Cl (configuration not stated)	4.70	6.89	–	–	–	–	–	–	–	0.076 ΔA/min	0.183
CCCc1c(CC)sc2c1CN1CC(=O)NC1=N2.Cl	5.52	5.66	–	–	–	–	0.008 ΔA/min	–	–	–	–
CCC1C(=O)NC2=Nc3sc4c(c3CN21)CCCC4 (configuration not stated)	< 3.60	4.22	–	–	–	–	–	–	–	–	–
